Measured values pooled from the literature.
Each line is one published result; the experiments were not run side by side.
TMEM97: Sigma intracellular receptor 2 (TMEM97, Homo sapiens, UniProt Q5BJF2)
SIGMAR1: Sigma non-opioid intracellular receptor 1 (SIGMAR1, Cavia porcellus, UniProt Q60492)
lecB: Fucose-binding lectin PA-IIL (lecB, Pseudomonas aeruginosa, UniProt Q9HYN5)
CHRM3: Muscarinic acetylcholine receptor M3 (CHRM3, Homo sapiens, UniProt P20309)

SMILES | target | observed | mode | technique | setting | Ki
CN1CCN(C2=Nc3ccccc3Oc3ccc(Cl)cc32)CC1 | TMEM97 | ligand displacement |  | radioligand |  | 3460 nM
CC1=NC2(CCN(C)CC2)C(=O)N(c2c(C)cccc2C)C1=O | SIGMAR1 | cell-free assay |  |  |  | 8 nM
Cn1cc(-c2cccc(N3CCc4c(sc5c4CC(C)(C)C5)C3=O)c2CO)cc(Nc2ccncn2)c1=O | Ephrin type-A receptor 7 (EPHA7, Homo sapiens, UniProt Q15375) | cell-free assay |  |  |  | 548 nM
CCN(CC)CCO[C@H]1CC[C@@]2(C)C(=CC[C@@H]3[C@@H]2CC[C@]2(C)C(=O)CC[C@@H]32)C1 | TMEM97 | ligand displacement |  | radioligand |  | 19.3 nM
CC(C)C[C@H](NC(=O)CNC(=O)[C@H](C)NC(=O)c1ccc(S(=O)(=O)NC[C@H]2O[C@@H](C)[C@@H](O)[C@@H](O)[C@@H]2O)cc1)C(=O)N[C@@H](C)C(=O)NC[C@@H]1CCN(c2cc3c(cc2F)c(=O)c(C(=O)O)cn3C2CC2)C1 | lecB | ligand displacement |  | FP |  | 1760 nM
COc1cc2c(cc1OC)CN(CCc1ccc(NC(=O)c3cccc4c(=O)c5cccc(OC)c5[nH]c34)cc1)CC2 | TMEM97 | ligand displacement |  | radioligand |  | 77 nM
CC(C)C[C@H](NC(=O)CNC(=O)[C@H](C)NC(=O)c1ccc(S(=O)(=O)NC[C@H]2O[C@@H](C)[C@@H](O)[C@@H](O)[C@@H]2O)cc1)C(=O)N[C@@H](C)C(=O)N1CCN(c2cc3c(cc2F)c(=O)c(C(=O)O)cn3C2CC2)CC1 | lecB | ligand displacement |  | FP |  | 1920 nM
CN(C)CCCN1c2ccccc2CCc2ccc(Cl)cc21 | TMEM97 | ligand displacement |  | radioligand |  | 200 nM
Cc1cc(N2CCNCC2)nc2ccccc12 | CHRM3 | ligand displacement |  | radioligand | cell membranes | 31600 nM
COCCCN1CCN(c2ccccc2OC)CC1 | Alpha-1D adrenergic receptor (ADRA1D, Homo sapiens, UniProt P25100) | cell-free assay |  |  |  | 170 nM
CCN(CC)CCNC(=O)c1ccc(F)cc1 | SIGMAR1 | ligand displacement |  | radioligand | cell membranes | 8900 nM
c1cc(N2CCNCC2)c2cc[nH]c2c1 | CHRM3 | ligand displacement |  | radioligand | cell membranes | > 31600 nM
NC1C(O)C(O)C(O)C1O (stereo not drawn) | Alpha-mannosidase 2 (Drosophila melanogaster, UniProt Q24451) | enzyme activity | inhibitor | fluorescence |  | 100000 nM
C[C@H](N)Cn1ncc2ccc3c(c21)CCCO3 | 5-hydroxytryptamine receptor 1B (Htr1b, Rattus norvegicus, UniProt P28564) | ligand displacement |  | radioligand |  | 5570 nM
Cc1ncc(C)n2nc(/C=C/c3nc(N4CCCC4)cc(N4CCOCC4)n3)nc12 | cAMP and cAMP-inhibited cGMP 3',5'-cyclic phosphodiesterase 10A (Pde10a, Rattus norvegicus, UniProt Q9QYJ6) | enzyme activity | inhibitor | TR-FRET |  | 0.59 nM
CN1[C@@H]2CC[C@H]1C[C@@H](OC(c1ccccc1)c1ccccc1)C2 | TMEM97 | ligand displacement |  | radioligand |  | 63.7 nM
CC(C)[C@]1(O)[C@H](O)[C@@H]2O[C@]23[C@]2(O[C@H]2C[C@H]2C4=C(CC[C@@]23C)C(=O)OC4)[C@@H]1O | dCTP pyrophosphatase 1 (Homo sapiens, UniProt Q9H773) | enzyme activity | inhibitor |  |  | 85000 nM
CC(C)[C@@H](Nc1nc(Cl)nc2c1ncn2[C@H]1[C@H](O)[C@H](O)[C@]2(CN=[N+]=[N-])C[C@H]12)C1CC1 | Alpha-2B adrenergic receptor (ADRA2B, Homo sapiens, UniProt P18089) | ligand displacement |  | radioligand |  | > 7300 nM
